# Test results taken from PubChem BioAssay AID602194 (The Scripps Research Institute Molecular Screening Center, 2012).
# Screen size: about 2,400 compounds; about 140 (5.8%) were called active. Only a sample is shown. Unmarked numbers belong to inactive results.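 The calls were made as follows: active = mean activation across replicates exceeds the hit threshold derived in the earlier primary screen (cut at about 18% in these data); inactive = the rest.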
# Target: Mu-type opioid receptor (Homo sapiens) + Delta-type opioid receptor (Homo sapiens) (UniProt P35372+P41143)
# Sequence (P35372 whole entry, looked up): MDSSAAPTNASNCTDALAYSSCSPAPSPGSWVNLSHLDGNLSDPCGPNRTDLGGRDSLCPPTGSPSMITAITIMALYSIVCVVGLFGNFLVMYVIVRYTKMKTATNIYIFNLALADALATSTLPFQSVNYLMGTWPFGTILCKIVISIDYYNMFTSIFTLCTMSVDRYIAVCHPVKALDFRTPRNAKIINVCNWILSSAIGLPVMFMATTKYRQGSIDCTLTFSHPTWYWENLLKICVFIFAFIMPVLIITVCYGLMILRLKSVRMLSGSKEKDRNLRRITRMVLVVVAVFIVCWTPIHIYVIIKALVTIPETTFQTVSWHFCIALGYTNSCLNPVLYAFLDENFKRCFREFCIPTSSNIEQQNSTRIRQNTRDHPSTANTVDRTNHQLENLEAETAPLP
# Sequence (P41143 whole entry, looked up): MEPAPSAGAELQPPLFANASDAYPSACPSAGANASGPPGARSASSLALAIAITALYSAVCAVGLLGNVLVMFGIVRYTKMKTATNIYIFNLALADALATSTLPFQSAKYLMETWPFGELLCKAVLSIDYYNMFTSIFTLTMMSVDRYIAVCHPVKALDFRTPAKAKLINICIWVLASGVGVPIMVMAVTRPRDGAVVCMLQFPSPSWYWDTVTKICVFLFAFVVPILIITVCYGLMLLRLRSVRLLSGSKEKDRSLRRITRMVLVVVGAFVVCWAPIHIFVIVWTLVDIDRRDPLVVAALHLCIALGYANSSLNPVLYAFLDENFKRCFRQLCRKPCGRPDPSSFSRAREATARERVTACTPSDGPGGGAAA
# Test: OPRM1-OPRD1 heterodimer beta-arrestin recruitment activators – cell-based, luminescence, counter-screen for MC4R biased agonist project (AID 602194);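 also: 100% = deltorphin B at 0.9 µM final and 0% = DMSO alone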
# Details: U2OS PathHunter beta-arrestin, beta-gal luminescence; at 9.2 µM; hits give high values; percent of deltorphin B response, DMSO zero
# Outline: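 Material: U2OS Mu-Delta cells coexpressing OPRM1, OPRD1 and beta-arrestin. Schedule: 23 h growth, 3 h compound 37 °C, 1 h detection. Measured by: beta-gal complementation luminescence. Read-out: percent activation, mean of triplicates, scaled between DMSO and Deltorphin B. Control set: Deltorphin B high, DMSO low. Repeats: three replicates.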
row,Structure (SMILES),activation
1,O=C(OCc1cn(-c2ccc(Cl)c(Cl)c2)nn1)c1ccccc1Cl,3.56%
2,Cc1cc(/C=C(/C#N)C(=O)Nc2ccc(Cl)cc2)c(C)n1-c1cccnc1,4.36%
3,CCN(CC)C(=O)Oc1ccc(Br)cc1C(=O)Nc1ccc(F)c(Cl)c1,3.45%
4,CN(C)CCCN(C(=O)c1ccc(S(=O)(=O)N2CCCCCC2)cc1)c1nc2ccc(Br)cc2s1,16.5%
5,COc1cc(/C=C2\Oc3ccc(C#Cc4ccc(O)cc4)cc3C2=O)cc(OC)c1,11.3%
6,COc1cccc(NC(=S)NC(=O)c2c(Cl)c(C)nn2C)c1,3.17%
7,Cc1ccsc1/C=N/Nc1ccc(Cl)nn1,5.93%
8,COCCN(CCOC)S(=O)(=O)c1ccc(C(=O)Nc2nc3c(s2)CCc2ccccc2-3)cc1,6.22%
9,COC(=O)c1sccc1NC(=O)CCC1CCCC1,6.23%
10,Cc1ccc(C(=O)Nc2ccc(NC(=O)c3cccs3)cc2)c(C)c1,6.51%
11,O=C(CCCN1C(=O)/C(=C/c2cccs2)SC1=S)Nc1ccc(O)cc1,1.75%
12,CC(C)Oc1c(Br)cc(Br)cc1/C=N/NC(N)=S,9.18%
13,O=C(CCCCCn1c(=S)[nH]c2cc3c(cc2c1=O)OCO3)N1CCN(c2ccc(F)cc2)CC1,3.68%
14,Oc1ccccc1N1CCN(c2ncnc3sc(-c4ccccc4)cc23)CC1,3.28%
15,COC(=O)c1sccc1NC(=O)c1cc(OC)c(OC)c(OC)c1,2.04%
16,COC(=O)c1c(C)[nH]c(C(=O)/C=C/c2ccc(Cl)cc2)c1C,4.27%
17,Clc1ccccc1Nc1nc(NCc2cccs2)nc2ccsc12,5.36%
18,COc1ccccc1NC(=O)Nc1nnc(Cc2ccc(F)cc2)s1,10.7%
19,Cc1ccc(-n2nc(C)c(/C=N/NC(=O)c3cccs3)c2Cl)cc1,7.37%
20,COc1cccc(CNC(=O)c2nnn(CC(=O)Nc3cc(Cl)ccc3C)c2N)c1,11.8%

row,Structure (SMILES),activation
1,CCC(=O)c1cc2c(cc1NC(=O)c1cccs1)OCCO2,3.16%
2,COC(=O)c1nc2n(n1)C(c1ccc([N+](=O)[O-])cc1)C(C(=O)Nc1ccc(Cl)cc1)=C(C)N2 (stereo not drawn),3.4%
3,COc1cccc(-c2cnc3c(NC(C)=O)cc(-c4cc(F)ccc4OC)cn23)c1,3.13%
4,COc1ccc2sc(-c3ccc(S(C)(=O)=O)cc3)c(C#Cc3cncn3C)c2c1,9.34%
5,CN(C)CCNC(=O)c1cccc(-c2cnc3c(NC=O)cc(-c4cccc(C(F)(F)F)c4)cn23)c1,7.61%
6,Cc1ccc(-n2nc3cc(Cl)c(NC(=O)c4ccco4)cc3n2)cc1,0.83%
7,O=C(Nc1nc(-c2ccc(-c3ccccc3)cc2)cs1)c1cnccn1,2.08%
8,CCCOc1ccc(C(=O)C(CCC(CNCC)C(=O)c2ccc(OCCC)cc2)CNCC)cc1 (stereo not drawn),17.3%
9,S=C(NCCCc1cnc[nH]1)NCCCN(Cc1ccc(Cl)c(Cl)c1)c1ccc(Br)cn1,5.39%
10,CCOC(=O)c1nn(-c2ccccc2F)c2nc(Nc3ccccc3)cc(=O)n12,17.8%
11,C=CCn1c(SCC(=O)c2ccc(Br)cc2)nnc1C(C)NC(=O)Cc1ccc(OC)cc1 (stereo not drawn),7.14%
12,Clc1ccc(Nc2ncnc3c2nnn3Cc2ccccc2)cc1,5.74%
13,COc1ccc(Cn2c(C)c(C)c(C#N)c2NC(=O)Nc2ccc(F)cc2)cc1,7.17%
14,Cc1cc(OCc2cc(C(=O)NCc3cc(C(C)C)no3)no2)cc(C)c1Cl,3.52%
15,Cc1ccc(-c2csc(SCC(=O)Nc3cc(C)on3)n2)cc1,7.19%
16,COc1ccc(Nc2oc(-c3ccccc3Cl)nc2C#N)cc1,6.69%
17,Cc1c(-c2ccccc2)n[nH]c1C(=O)N=Nc1c(O)[nH]c2ccccc12,8.27%
18,Cc1ccc(Nc2nnc(SCC(=O)c3cc4ccccc4o3)s2)cc1C,4.48%
19,CCOC(=O)c1c(-c2ccc(C)cc2C)csc1NC(=O)CSc1nnnn1C,7.04%
20,N#CC(=C1SC=CS1)c1nc(-c2ccccc2)cs1,3.11%

row,Structure (SMILES),activation
1,O=C(c1cc(-c2cccc(O)c2)on1)N1CCc2ccccc2C1,11.4%
2,COc1ccc(/C=N/NC(=O)Nc2ccc3nsnc3c2)c(OC)c1,3.63%
3,Fc1ccccc1/C=N/Nc1cc(N2CCCCC2)ncn1,7.52%
4,CCN(CC)c1ccc(C(=O)N/N=C/c2ccc(N3CCOCC3)cc2)cc1,13.2%
5,Cc1ccc(Sc2ccc(NC(=O)c3ccc(F)cc3)cc2C#N)cc1,4.2%
6,CCc1ccc(Nc2ncc3c(n2)CC(c2ccco2)CC3=O)cc1 (stereo not drawn),13.5%
7,Cc1ccc(S(=O)(=O)NCCC(=O)Nc2ccc(C)c(Cl)c2)cc1C,10.4%
8,CCOC(=O)c1c(-c2ccccc2)oc2cc(Br)c(O)c(C=O)c12,3.34%
9,N#CCC(=O)N/N=C/c1cn(Cc2ccc3ccccc3c2)c2ccccc12,25.5% (active)
10,COc1cc(NC(=O)c2cncc(-c3ccc(C#N)cc3)c2)cc(C(=O)Nc2cccc(C(F)(F)F)c2)c1,5.39%
11,COc1ccc(C(=O)n2nc(-c3ccc(C)cc3)nc2N)cc1OC,4.64%
12,Cc1ccc2nc(-c3ccncc3)cc(C(=O)Nc3ccc(OC(F)F)cc3)c2c1,8.13%
13,CCN1CCC2(CC1)N=C(c1ccc(F)cc1)C(=S)N2C(=O)c1ccc(C)cc1,52% (active)
14,COc1ccc2nc(NC(=O)c3ccc(Br)s3)sc2c1,8.88%
15,COc1ccc(Cc2nnc(NC(=O)c3ccc(OC)cc3OC)s2)cc1,4.47%
16,CN(C)C(=O)c1cccc(-c2cnc3c(NC=O)cc(-c4ccc(F)cc4)cn23)c1,1.45%
17,CSc1ccc(S(=O)(=O)NCc2ccc(Cl)cc2)cc1,8.41%
18,Cc1ccc(Nc2nnc(SCc3ccccc3)s2)cc1,8.17%
